Results from PubChem BioAssay.
Active and inactive are the calls of the source.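 The calls were made as follows, unless noted: active = current rise at least 3 SD above the untreated control mean in each of two repeat wells; inactive = the rest.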

Experiments:
[1] = target: Potassium voltage-gated channel subfamily KQT member 1 (Homo sapiens) (UniProt P51787); assay: KCNQ1 activators by electrophysiology – IonWorks patch clamp, KCNQ1-CHO cells, orthogonal assay for KCNQ1 potentiator project, confirmation (AID 493184); details: automated patch clamp current, at 10 µM
Outline: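 Test system: KCNQ1-expressing CHO cells. Medium: pH 7.4 external bath. Probe or stimulus: voltage step from -90 mV holding to +40 mV, 2,000 ms. Compound: 10 µM final, single point. Detection: automated perforated-patch electrophysiology. Read-out: percent current increase versus pre-compound level. Repeats: two replicates.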

[2] = target: Potassium voltage-gated channel subfamily E member 1 (Homo sapiens) + Potassium voltage-gated channel subfamily KQT member 1 (Homo sapiens) (UniProt P15382+P51787); assay: KCNQ1-E1 channel activation – thallium flux, CHO-K1 KCNQ1/E1 cells, selectivity assay for KCNQ1 potentiator project, confirmation (AID 493186;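 active = mean duplicate activation above the buffer control mean plus 5 SD of those controls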); details: FluxOR thallium flux, at 10 µM
Outline: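 Material: CHO-K1 cells with KCNQ1/E1 / Timing: dye 90 min, compound 20 min, room temperature / Technique: kinetic thallium-sensitive FluxOR dye fluorescence / Read-out: percent activation scaled between buffer and R-L3 ratio signals / Replicates: tested in duplicate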

Chain of Potassium voltage-gated channel subfamily KQT member 1 (Homo sapiens) (P51787 whole entry, looked up): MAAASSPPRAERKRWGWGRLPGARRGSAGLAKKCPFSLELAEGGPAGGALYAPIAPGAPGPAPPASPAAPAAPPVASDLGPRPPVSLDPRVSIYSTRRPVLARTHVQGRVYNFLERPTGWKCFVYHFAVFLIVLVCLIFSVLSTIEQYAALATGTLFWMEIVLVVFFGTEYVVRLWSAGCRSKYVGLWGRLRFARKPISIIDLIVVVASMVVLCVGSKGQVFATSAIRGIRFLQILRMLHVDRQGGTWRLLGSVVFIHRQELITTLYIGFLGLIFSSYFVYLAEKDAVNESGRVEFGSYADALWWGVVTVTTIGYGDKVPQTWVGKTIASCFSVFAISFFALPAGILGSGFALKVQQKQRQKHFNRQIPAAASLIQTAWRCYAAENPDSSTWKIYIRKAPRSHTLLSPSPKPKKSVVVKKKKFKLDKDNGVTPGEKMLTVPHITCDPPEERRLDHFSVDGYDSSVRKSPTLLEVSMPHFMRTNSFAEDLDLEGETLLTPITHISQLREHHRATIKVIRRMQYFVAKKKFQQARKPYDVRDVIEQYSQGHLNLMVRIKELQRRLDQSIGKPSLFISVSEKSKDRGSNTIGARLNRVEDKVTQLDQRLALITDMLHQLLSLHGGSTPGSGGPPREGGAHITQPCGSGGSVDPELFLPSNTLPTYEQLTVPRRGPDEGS
Chain of Potassium voltage-gated channel subfamily E member 1 (Homo sapiens) + Potassium voltage-gated channel subfamily KQT member 1 (Homo sapiens) (P51787 whole entry, looked up): as the sequence (P51787 whole entry, looked up) above

| Structure (SMILES) | outcome [1] | outcome [2] |
| --- | --- | --- |
| Cc1ccc(/C=C/C(=O)c2ccc(O)cc2)cc1 | inactive |  |
| CCCc1nc2oc3c(NCCN(C)C)ncnc3c2c2c1CCCC2 | inactive | inactive |
| CC(=O)C1=C(S(=O)(=O)c2ccc(C)cc2)CS(=O)(=O)C1 | inactive |  |
| Cc1ccc(OCC(=O)NNC(=S)NC(=O)c2ccc(Br)o2)c(C)c1 | inactive |  |
| O=Cc1cc(N=Nc2ccccc2Cl)ccc1O | inactive |  |
| Cc1cccc(/C=N/NC(=O)c2cc(Br)ccc2O)n1 | inactive |  |
